Most compounds without a hit are left out; they make up all but 2.2% or so of the library.
NR2E3 ag-1 – NR2E3 agonists in two-hybrid cells, primary screen, cell-based, luminescence, CHO-S, Gal4-NCOR/VP16-NR2E3 | Photoreceptor-specific nuclear receptor (Homo sapiens), Q9Y5X4 | luciferase | inhibition of corepressor binding, % at 3.98 µM | 360,000 compounds, 0.35% hits;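 active means inhibition above the mean of all tested compounds plus 3 SD, cut at about 70% in these data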;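 further: 0% = DMSO with NR2E3 transfected cells and 100% = cells lacking NR2E3 construct; higher means lower luciferase signal from less NR2E3 corepressor binding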
Target sequence (Q9Y5X4 whole entry, looked up, the tested form may be a part): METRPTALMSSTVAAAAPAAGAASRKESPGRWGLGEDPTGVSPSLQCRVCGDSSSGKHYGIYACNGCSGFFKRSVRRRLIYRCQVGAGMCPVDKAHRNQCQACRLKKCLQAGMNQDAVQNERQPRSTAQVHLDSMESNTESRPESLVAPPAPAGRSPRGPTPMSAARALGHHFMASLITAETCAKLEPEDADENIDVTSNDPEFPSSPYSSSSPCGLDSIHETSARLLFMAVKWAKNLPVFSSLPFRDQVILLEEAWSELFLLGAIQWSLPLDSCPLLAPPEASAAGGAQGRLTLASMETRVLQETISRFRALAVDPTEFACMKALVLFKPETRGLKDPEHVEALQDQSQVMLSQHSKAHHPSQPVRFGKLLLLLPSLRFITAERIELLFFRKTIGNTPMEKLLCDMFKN
miR122 inh – miR-122 Renilla sensor signal increase in Huh7, primary screen, miR-122 inhibitor project, cell-based, single point, plate reader. AID 602342, 2012. Huh7 miR-122 Renilla luciferase sensor, 48 h; neutral wells = 0, positive control = 100. activation (reporter increase), % at 12.5 µM. 340,000 compounds, 0.3% hits;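 active means mean replicate activation score at least 90 and every replicate individually at or above 90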;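 further: higher luciferase means less miR-122 activity so hits act as miR-122 inhibitors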
FGF22 binding – binders of human FGF22 protein, primary screen, FGF22 synaptogenesis inhibitor project, biophysical, thermal shift, single point | recombinant FGF22 thermal shift, SYPRO orange fluorescence; percent of sucrose octasulfate shift, DMSO zero | Fibroblast growth factor 22 (Homo sapiens), Q9HCT0 | 340,000 compounds, 1.5% hits | activity (Tm shift, normalised), % at 9.99 µM;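 active means mean Tm shift, scaled 0 neutral to 100 positive control, at about 1.3% or above, every replicate too, limit read from the data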
Target sequence (Q9HCT0 whole entry, looked up): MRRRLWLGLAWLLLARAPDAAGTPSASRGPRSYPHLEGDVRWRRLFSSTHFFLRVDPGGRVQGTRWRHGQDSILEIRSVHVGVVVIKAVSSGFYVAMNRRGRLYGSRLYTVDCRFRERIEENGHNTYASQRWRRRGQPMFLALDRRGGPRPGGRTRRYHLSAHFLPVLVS
Jurkat NFkB inh – inhibitors of induced NF-kB luciferase reporter, primary screen, TCR NF-kB activation inhibitor project, cell-based, luminescence, uHTS; AID 435003, 2010; Jurkat, PMA/ionomycin-induced NF-kB luciferase reporter; inhibition, % at 4 µM; 330,000 compounds, 0.53% hits; in the data active means inhibition above about 50%
697 NFkB inh – inhibitors of PMA/ionomycin-induced NF-kB reporter, 697 cells, primary screen, B-cell NF-kB inhibitor project, cell-based, luminescence, uHTS; 697 B-cell NF-kB luciferase reporter, 16 h; AID 435022, 2010; 330,000 compounds, 0.33% hits; inhibition, % at 4 µM; in the data active means inhibition above about 35%
NR2E3 ag-2 – inhibitors of NR2E3-RetCOR corepressor binding, primary screen, NR2E3 agonist project, biochemical, TR-FRET, GST-NR2E3, biotin-RetCOR. AID 2300, 2010. Photoreceptor-specific nuclear receptor (Homo sapiens), Q9Y5X4. inhibition of corepressor binding, % at 4.78 µM. 1536-well. 320,000 compounds, 0.12% hits;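 active means percent inhibition above the cutoff of mean plus 3 SD of all tested compounds, set per screening campaign, cut at about 20% in these data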;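 further: 0% = DMSO wells and 100% = biotin wells as full block of FRET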
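system = GST-tagged NR2E3 plus biotinylated RetCOR corepressor | input = 1.35 nM GST-NR2E3 | also added = 7 nM biotin-RetCOR | schedule = 5 h incubation at 4 °C | measured by = TR-FRET with europium anti-GST and streptavidin-D2, 340 nm excitation | read-out = percent loss of FRET ratio relative to control wells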
697 NFkB conf – PMA/ionomycin-induced NF-kB reporter inhibitors, 697 retest, confirmation, B-cell NF-kB inhibitor project, cell-based, luminescence, single concentration. 2,000 compounds, 35% hits. 697 B-cell NF-kB luciferase, 16 h. inhibition, % at 4 µM. shares compounds with 697 NFkB inh; in the data active means inhibition mostly above about 28%, no sharp cut-off; inactive means mostly below about 22%
Numbers without * were called inactive; i = inactive; / = no result shown; [ ] = dose if it differs, or a comment.

SMILES	NR2E3 ag-1	miR122 inh	FGF22 binding	Jurkat NFkB inh	697 NFkB inh	NR2E3 ag-2	697 NFkB conf
COc1ccc(C#Cc2cnc3c(c2)C(=O)N([C@H](C)CO)C[C@H](C)[C@H](CN(C)S(=O)(=O)c2cccc(F)c2)O3)cc1OC	/	-13[16.7 µM]	-1	/	/	/	/
CCN(CC)C(=O)C1CCCN(c2ccc([N+](=O)[O-])cc2[N+](=O)[O-])C1 (centres undefined)	8	/	0	-3	-2	3	/
O=C(Nc1ccc2c(c1)OCO2)N[C@H]1CC[C@H](CC(=O)N2CCN(c3ccccc3)CC2)O[C@@H]1CO	/	/	0	/	/	/	/
COc1cc(=O)n(C)c2cc(N(C)C)ccc12	24	-6	/	10	36*	0	6
C[C@H]1CCCCO[C@H](CN(C)C(=O)Cc2ccccc2)[C@@H](C)CN([C@@H](C)CO)C(=O)c2cc(NS(C)(=O)=O)ccc2O1	/	7[16.7 µM]	0	/	/	/	/
CC(C)CC#Cc1cnc2c(c1)C(=O)N([C@H](C)CO)C[C@H](C)[C@H](CN(C)S(=O)(=O)c1ccccc1)O2	/	11[16.7 µM]	0	/	/	/	/
COc1ccc(-c2noc(CCCC(=O)O)n2)cc1	33	2	/	48	74*	0	58*
CCC1N=C(SC)NC(C)=C1C(=O)c1ccccc1 (centres undefined)	0	/	0	1	0	1	/
Cc1ccc(C(C)(C)C)c(OCCCn2ccnc2)c1	-51	6	0	-3	-10	0	/
CC(=O)Nc1ccc2c(c1)C(=O)N(C)[C@@H]1CC[C@H](CC(=O)NCc3ccc(Cl)cc3)O[C@@H]1CO2	/	-20[16.7 µM]	0	/	/	/	/
COC(=O)C[C@@H]1CC[C@H]2[C@H](COc3ccc(NC(=O)c4ccccc4OC)cc3C(=O)N2C)O1	/	8[16.7 µM]	0	/	/	/	/
CO[C@H]1CN(C)C(=O)c2cc(NS(C)(=O)=O)ccc2OC[C@@H](C)N(C(=O)C2CCOCC2)C[C@@H]1C	/	/	0	/	/	/	/
COC(=O)Nc1sccc1C(=O)Nc1sccc1C(=O)OC	-4	-4	/	2	39*	-3	-3
CCOc1ccc(-c2noc(CCC(=O)O)n2)cc1	20	-7	0	27	62*	-1	49*
C[C@@H]1CCCCO[C@@H](CN(C)S(=O)(=O)c2ccccc2)[C@@H](C)CN([C@H](C)CO)C(=O)c2cc(NC(=O)Cc3ccccc3)ccc2O1	/	0[16.7 µM]	0	/	/	/	/
C[C@@H](O)C#Cc1cnc2c(c1)C(=O)N([C@@H](C)CO)C[C@H](C)[C@@H](CN(C)Cc1ccc(-c3ccccc3)cc1)O2	/	1[16.7 µM]	0	/	/	/	/
Cc1noc(C)c1NC(=O)N(C)C[C@@H]1Oc2ncc(C#Cc3ccc(C(F)(F)F)cc3)cc2C(=O)N([C@H](C)CO)C[C@@H]1C	/	-8[16.7 µM]	0	/	/	/	/
CCNC(=O)[C@@H]1[C@@H](CO)[C@@H]2Cn3c(ccc(-c4cccc(OC)c4)c3=O)[C@@H]2N1Cc1nccs1	/	5[16.7 µM]	0	/	/	/	/
CCOC(=O)[C@@H]1[C@H]2COc3ccccc3[C@@H]2N2C(=O)N(c3ccc(C)cc3)C(=O)[C@@]12C	-10	6	0	4	-9	/	/
CCN1C(=O)c2cccc3c(NC(=O)c4cccc(N5C(=O)CCC5=O)c4)ccc1c23	-13	/	/	3	36*	-6	40*
Cc1ccc(C)c(OCc2ccc(C(=O)NN)o2)c1	-19	/	0	-6	46*	2	32*
C[C@@H]1CN([C@@H](C)CO)S(=O)(=O)c2ccc(C3=CCCC3)cc2O[C@H]1CN(C)C(=O)C1CCOCC1	/	7[16.7 µM]	0	/	/	/	/
CCOc1ccc(/C=C/C(=O)Oc2ccc(OC)cc2)cc1	-9	/	0	-13	-5	2	/
CCS(=O)(=O)Nc1ccc2c(c1)C(=O)N(C)[C@H]1CC[C@H](CC(=O)N[C@@H]3CCN(Cc4ccccc4)C3)O[C@@H]1CO2	/	/	0	/	/	/	/
C[C@H]1CN([C@@H](C)CO)S(=O)(=O)c2ccc(-c3cccnc3)cc2O[C@H]1CN(C)C	/	3[16.7 µM]	0	/	/	/	/
SMILES	NR2E3 ag-1	miR122 inh	FGF22 binding	Jurkat NFkB inh	697 NFkB inh	NR2E3 ag-2	697 NFkB conf
NNC(=O)c1cccc(COc2ccc3c(c2)CCC3)c1	-208	/	/	9	56*	2	-30
CCOC(=O)COc1cc2c(C(=O)OCC)c(C)oc2cc1Br	0	-3	/	3	-11	0	/
Cc1c(C(=O)OCCOc2ccccc2)[nH]c2c1C(=O)CCC2	-18	1	/	-83	-331	0	-380
CC1(C)C(C=C(Cl)Cl)C1C(=O)N/N=C/c1ccccc1F (centres undefined)	8	5	0	-29	-50	1	/
Cc1cc(=O)[nH]c(NN=Cc2cc(Br)ccc2O)n1	-12	/	0	/	/	/	/
O=C(c1cccnc1)N1C[C@@H]2[C@H](c3ccccc31)[C@@H](CO)N2C(=O)Nc1ccccc1F	/	-3[16.7 µM]	0	/	/	/	/
CCC(=O)N(C1=C(NC)C(=O)c2ccccc2C1=O)C(C)C	6	/	0	35	52*	3	47*
CCOc1ccc(NC(=O)CCCc2cc(-c3ccc(OCC)cc3)on2)cc1	-4	-10	/	-16	40*	1	40*
CCC(=O)N(CC)C[C@H]1[C@H](c2ccc(-c3cccnc3)cc2)[C@@H](CO)N1C(C)=O	/	18[16.7 µM]	0	/	/	/	/
COCc1ccc(C(=O)N2CCC(CCC(=O)Nc3cccc(C)c3)CC2)s1	-16	/	0	19	39*	0	17
Cc1cccc(-n2c(O)c(C=Nc3ccccc3-c3n[nH]c(=S)[nH]c3=O)c3ccccc3c2=O)n1	-29	4	0	6	38*	2	-21
Cc1ccccc1-c1ccccc1[C@H]1[C@@H](C#N)N(C(=O)c2ccccc2)[C@H]1CO	/	/	1	/	/	/	/
Cc1ccccc1Nc1nc(Cl)c(C=O)s1	-10	/	0	-7	35*	-2	40*
O=C(Nc1ccc(NC(=O)c2cc3ccccc3o2)cc1)c1ccc2c(c1)OCCO2	14	/	0	9	72*	0	59*
COc1ccc(NC(=O)N(C)C[C@@H]2OCCCC[C@@H](C)Oc3ccc(NS(=O)(=O)c4ccc(Cl)cc4)cc3C(=O)N([C@H](C)CO)C[C@@H]2C)cc1	/	2[16.7 µM]	-1	/	/	/	/
O=C(Cc1cccc2ccccc12)Nc1ccc(-c2cc3ccccc3oc2=O)cc1	39	-4	/	9	72*	2	50*

Source: PubChem BioAssay (several laboratories)
